Source: ChEMBL document CHEMBL1143969, “Synthesis and pharmacological evaluation of bicyclic SNC80 analogues with separated benzhydryl moiety” (Bioorg Med Chem, 2008)

Legend:
Mu-type opioid receptor [1] = target: T1, Mu-type opioid receptor (Homo sapiens, UniProt P35372); assay: Displacement of [3H]naloxone from human mu opioid receptor expressed in CHOK1 cells at 10 uM; format: cell-based; settings: CHO-K1
Outline: (§1)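 Membranes in Tris-HCl pH 7.4 + 0.06% BSA, premixed with wheatgerm agglutinin SPA beads; radioligand solution 10 nmol/L (stock), ~25% DMSO in added solutions. Incubated 150 min at rt, centrifuged 20 min at 500 rpm, counted by scintillation proximity. Naloxone defines non-specific binding. Ki determined where inhibition at 10 µM exceeded 50%.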

[2] = target: T2, Delta-type opioid receptor (Homo sapiens, UniProt P41143); assay: Displacement of [3H]deltorphine 2 from human delta opioid receptor expressed in CHOK1 cells at 10 uM; format: cell-based; settings: CHO-K1
Outline: (§2)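 Membranes diluted 1:87 in 50 mmol/L Tris-HCl, 5 mmol/L MgCl2, pH 7.4; radioligand solution 10 nmol/L (stock), 0.5% DMSO. Incubated 120 min at rt, filtered through PEI-soaked GF/B filters, washed three times with cold buffer, dried 1 h at 55 °C, scintillation counted. Naloxone defines non-specific binding. Ki determined where inhibition at 10 µM exceeded 50%.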

[3] = target: Nociceptin receptor (Homo sapiens) (UniProt P41146); assay: Displacement of [3H]nociceptin from human ORL1 receptor expressed in HEK293 cells at 10 uM; format: cell-based
Mu-type opioid receptor [4] = target: T1, Mu-type opioid receptor; assay: Displacement of [3H]naloxone from human mu opioid receptor expressed in CHOK1 cells; format: cell-based, CHO-K1; outline: as §1
[5] = target: T3, Kappa-type opioid receptor (Homo sapiens, UniProt P41145); assay: Displacement of [3H]C1-977 from human kappa opioid receptor expressed in HEK293 cells at 10 uM; format: cell-based
Outline: (§3)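 SPA format as for mu: membranes diluted 1:34 in 50 mmol/L Tris-HCl, 0.05% NaN3, pH 7.4, mixed with wheatgerm agglutinin SPA beads; 150 min at rt, centrifugation, scintillation counting. Ki determined where inhibition at 10 µM exceeded 50%.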

[6] = target: T3, Kappa-type opioid receptor; assay: Displacement of [3H]C1-977 from human kappa opioid receptor expressed in HEK293 cells; format: cell-based; outline: as §3
[7] = target: T2, Delta-type opioid receptor; assay: Displacement of [3H]deltorphine 2 from human delta opioid receptor expressed in CHOK1 cells; format: cell-based, CHO-K1
Outline: as §2, with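 “binding.” for “binding. Ki determined where inhibition at 10 µM exceeded 50%.”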

T1 sequence (P35372 whole entry): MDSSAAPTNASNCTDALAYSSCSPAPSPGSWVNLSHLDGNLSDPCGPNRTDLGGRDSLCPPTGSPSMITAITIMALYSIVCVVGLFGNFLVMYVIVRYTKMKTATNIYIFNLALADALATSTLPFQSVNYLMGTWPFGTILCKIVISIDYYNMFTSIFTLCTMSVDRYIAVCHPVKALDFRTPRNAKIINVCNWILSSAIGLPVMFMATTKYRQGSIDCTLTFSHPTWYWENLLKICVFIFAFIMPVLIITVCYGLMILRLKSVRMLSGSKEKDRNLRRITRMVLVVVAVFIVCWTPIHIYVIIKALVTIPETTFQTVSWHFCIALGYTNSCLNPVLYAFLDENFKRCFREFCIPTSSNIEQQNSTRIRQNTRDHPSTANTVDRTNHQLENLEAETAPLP
T2 sequence (P41143 whole entry): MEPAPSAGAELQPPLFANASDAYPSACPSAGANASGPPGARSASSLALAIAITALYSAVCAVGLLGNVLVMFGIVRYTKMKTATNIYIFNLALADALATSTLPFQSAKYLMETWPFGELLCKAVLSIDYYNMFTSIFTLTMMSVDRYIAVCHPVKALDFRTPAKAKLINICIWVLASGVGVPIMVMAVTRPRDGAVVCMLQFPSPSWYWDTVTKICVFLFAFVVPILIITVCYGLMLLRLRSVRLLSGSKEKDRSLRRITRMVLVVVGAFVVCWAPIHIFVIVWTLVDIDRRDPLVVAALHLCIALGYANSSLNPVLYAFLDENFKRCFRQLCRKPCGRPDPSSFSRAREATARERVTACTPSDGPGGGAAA
T3 sequence (P41145 whole entry): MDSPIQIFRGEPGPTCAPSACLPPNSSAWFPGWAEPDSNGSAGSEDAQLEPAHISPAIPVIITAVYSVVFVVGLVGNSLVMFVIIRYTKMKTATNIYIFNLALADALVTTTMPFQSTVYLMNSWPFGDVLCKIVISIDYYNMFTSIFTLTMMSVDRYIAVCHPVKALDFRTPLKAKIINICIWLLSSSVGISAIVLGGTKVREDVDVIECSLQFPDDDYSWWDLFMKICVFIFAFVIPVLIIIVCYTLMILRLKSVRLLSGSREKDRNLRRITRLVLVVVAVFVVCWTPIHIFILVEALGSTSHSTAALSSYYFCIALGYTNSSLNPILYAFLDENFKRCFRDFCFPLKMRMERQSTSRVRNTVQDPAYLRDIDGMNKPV
Sequence of Nociceptin receptor (Homo sapiens) (P41146 whole entry): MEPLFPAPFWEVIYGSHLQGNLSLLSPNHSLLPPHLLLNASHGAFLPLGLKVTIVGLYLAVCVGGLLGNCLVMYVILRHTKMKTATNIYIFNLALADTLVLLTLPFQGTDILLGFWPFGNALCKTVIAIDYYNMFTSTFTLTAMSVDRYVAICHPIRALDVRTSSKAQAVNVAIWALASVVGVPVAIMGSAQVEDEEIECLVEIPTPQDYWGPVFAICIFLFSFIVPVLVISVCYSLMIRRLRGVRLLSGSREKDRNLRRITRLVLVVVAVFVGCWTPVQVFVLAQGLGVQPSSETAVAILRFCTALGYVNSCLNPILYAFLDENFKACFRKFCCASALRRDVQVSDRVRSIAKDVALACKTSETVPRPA

| SMILES | inhibition (Mu-type opioid receptor [1]) [%] | inhibition [2] [%] | inhibition [3] [%] | Ki (Mu-type opioid receptor [4]) [µM] | inhibition [5] [%] | Ki [6] [µM] | Ki [7] [µM] |
| --- | --- | --- | --- | --- | --- | --- | --- |
| C=CCN1C[C@@H]2[C@@H](c3ccccc3)CC[C@H]1CN2Cc1ccc(C(=O)N(CC)CC)cc1 | 58 | 34 | 14 | 6.32 | 76 | 1.1 |  |
| C=CCN1C[C@@H]2[C@H](c3ccccc3)CC[C@H]1CN2Cc1ccc(C(=O)N(CC)CC)cc1 | 56 | 6 | 7 | 7.3 | 73 | 1.7 |  |
| CCCN1C[C@@H]2[C@@H](c3ccccc3)CC[C@H]1CN2Cc1ccc(C(=O)N(CC)CC)cc1 | 44 | 4 | 3 |  | 49 |  |  |
| C=CCN1C[C@@H]2C(c3ccccc3)=CC[C@H]1CN2Cc1ccc(C(=O)N(CC)CC)cc1 | 56 | 14 | 9 | 6.8 | 76 | 0.89 |  |
| CCCN1C[C@@H]2[C@H](c3ccccc3)CC[C@H]1CN2Cc1ccc(C(=O)N(CC)CC)cc1 | 61 | 4 | 1 | 5.7 | 63 | 2.4 |  |
| C=CCN1C[C@H]2C(c3ccccc3)=CC[C@@H]1CN2Cc1ccc(C(=O)N(CC)CC)cc1 | 91 | 87 | < 10 | 0.25 | 31 |  | 0.74 |
| CCCN1C[C@@H]2C(c3ccccc3)=CC[C@H]1CN2Cc1ccc(C(=O)N(CC)CC)cc1 | 55 | 20 | 45 |  | 22 |  |  |
